Experiment [1] concerns the target T1, Phosphatidylinositol 4-kinase, PI4K (Homo sapiens) (UniProt Q9BTU6+Q8TCG2+Q9UBF8+P42356). As to the kind of experiment: Rate of phosphorylation was determined with that of mammalian PI using human erythrocyte PI 4-kinase at 200 uM substrate. Format: functional. The gist of the method: (§1)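 Enzyme was extracted with Triton X-100 from human erythrocyte membranes and purified about 90-fold. Substrate at 200 μM final was tested in mixed micelles with 0.3% Triton X-100, 100 μM [γ-32P]ATP, 15 mM MgCl2, 1 mM EGTA, 1 mM DTT, 0.1 M NaCl and 50 mM HEPES pH 7.4 at 30 °C. Reactions were stopped with acidified CHCl3/MeOH, and organic-phase 32P was counted. Rates were expressed relative to mammalian PI, triplicate, mean ± SE.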

For experiment [2], the target named is T1, Phosphatidylinositol 4-kinase, PI4K (Homo sapiens). As to the kind of experiment: Percent relative rate of phosphorylation was determined using human erythrocyte PI 4-kinase. It counts as functional. The gist of the method: as §1

T1 sequence (P42356 whole entry, looked up): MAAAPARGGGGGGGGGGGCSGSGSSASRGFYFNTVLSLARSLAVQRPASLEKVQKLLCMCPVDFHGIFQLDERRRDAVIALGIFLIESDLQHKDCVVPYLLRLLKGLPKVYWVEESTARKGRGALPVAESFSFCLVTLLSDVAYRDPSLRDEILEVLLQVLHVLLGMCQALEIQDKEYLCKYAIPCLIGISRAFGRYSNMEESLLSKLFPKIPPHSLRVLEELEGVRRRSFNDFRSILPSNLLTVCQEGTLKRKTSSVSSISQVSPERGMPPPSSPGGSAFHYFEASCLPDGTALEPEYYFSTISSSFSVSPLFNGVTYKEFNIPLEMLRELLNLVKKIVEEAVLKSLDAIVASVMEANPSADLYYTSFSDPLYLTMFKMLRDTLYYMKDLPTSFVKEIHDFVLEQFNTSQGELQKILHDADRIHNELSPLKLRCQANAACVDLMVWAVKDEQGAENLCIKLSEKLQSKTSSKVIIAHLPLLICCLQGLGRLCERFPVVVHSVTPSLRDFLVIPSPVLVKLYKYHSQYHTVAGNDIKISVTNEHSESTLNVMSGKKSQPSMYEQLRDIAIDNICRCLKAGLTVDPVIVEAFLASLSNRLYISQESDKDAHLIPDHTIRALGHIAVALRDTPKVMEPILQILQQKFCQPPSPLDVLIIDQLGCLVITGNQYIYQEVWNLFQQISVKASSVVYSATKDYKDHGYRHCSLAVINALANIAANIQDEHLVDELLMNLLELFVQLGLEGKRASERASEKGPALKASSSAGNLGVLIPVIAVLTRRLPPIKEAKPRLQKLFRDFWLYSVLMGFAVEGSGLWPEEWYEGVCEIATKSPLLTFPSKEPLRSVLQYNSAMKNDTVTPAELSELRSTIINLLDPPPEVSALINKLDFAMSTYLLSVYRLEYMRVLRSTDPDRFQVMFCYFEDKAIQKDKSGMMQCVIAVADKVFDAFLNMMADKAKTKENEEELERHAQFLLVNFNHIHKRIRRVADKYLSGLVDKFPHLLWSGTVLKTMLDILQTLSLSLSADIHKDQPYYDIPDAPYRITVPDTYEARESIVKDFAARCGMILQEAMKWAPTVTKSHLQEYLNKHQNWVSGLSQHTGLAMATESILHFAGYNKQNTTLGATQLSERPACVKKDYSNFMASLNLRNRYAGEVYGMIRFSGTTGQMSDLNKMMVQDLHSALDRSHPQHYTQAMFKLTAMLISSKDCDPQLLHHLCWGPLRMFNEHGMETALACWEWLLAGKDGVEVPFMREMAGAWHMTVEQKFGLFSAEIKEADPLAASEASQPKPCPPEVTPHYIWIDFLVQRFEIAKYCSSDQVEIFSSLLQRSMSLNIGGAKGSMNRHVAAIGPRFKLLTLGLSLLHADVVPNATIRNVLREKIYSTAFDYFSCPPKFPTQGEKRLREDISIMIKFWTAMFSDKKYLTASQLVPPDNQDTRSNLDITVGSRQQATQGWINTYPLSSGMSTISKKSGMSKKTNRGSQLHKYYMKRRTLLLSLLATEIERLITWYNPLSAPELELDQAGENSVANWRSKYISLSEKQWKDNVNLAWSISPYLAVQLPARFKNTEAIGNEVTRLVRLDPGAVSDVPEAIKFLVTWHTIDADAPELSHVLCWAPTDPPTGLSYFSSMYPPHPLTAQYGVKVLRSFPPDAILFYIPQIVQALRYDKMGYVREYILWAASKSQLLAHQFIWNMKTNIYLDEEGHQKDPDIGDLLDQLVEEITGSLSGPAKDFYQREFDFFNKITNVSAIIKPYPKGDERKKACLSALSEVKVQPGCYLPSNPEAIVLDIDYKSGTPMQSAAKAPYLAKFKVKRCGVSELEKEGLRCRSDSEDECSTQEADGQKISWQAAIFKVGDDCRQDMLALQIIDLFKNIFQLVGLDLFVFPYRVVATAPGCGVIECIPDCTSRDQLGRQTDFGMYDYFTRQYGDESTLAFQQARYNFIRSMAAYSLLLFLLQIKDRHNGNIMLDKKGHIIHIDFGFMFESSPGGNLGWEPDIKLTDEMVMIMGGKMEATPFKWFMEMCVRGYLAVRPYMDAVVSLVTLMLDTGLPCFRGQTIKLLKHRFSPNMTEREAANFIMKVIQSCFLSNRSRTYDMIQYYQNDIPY
T1 sequence (Q8TCG2 whole entry, looked up): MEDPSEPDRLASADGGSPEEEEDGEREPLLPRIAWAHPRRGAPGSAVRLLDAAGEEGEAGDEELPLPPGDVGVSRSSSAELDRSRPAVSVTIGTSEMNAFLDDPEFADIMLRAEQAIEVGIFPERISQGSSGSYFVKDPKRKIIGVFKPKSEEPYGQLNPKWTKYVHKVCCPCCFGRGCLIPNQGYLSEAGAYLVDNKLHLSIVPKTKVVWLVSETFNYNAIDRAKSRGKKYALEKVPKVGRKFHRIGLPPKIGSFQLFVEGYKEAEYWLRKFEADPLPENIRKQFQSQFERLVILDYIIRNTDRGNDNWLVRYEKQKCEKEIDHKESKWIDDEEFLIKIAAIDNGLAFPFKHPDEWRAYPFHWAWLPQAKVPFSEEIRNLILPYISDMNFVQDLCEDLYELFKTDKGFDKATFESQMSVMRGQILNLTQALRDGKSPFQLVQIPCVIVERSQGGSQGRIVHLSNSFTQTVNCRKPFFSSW
T1 sequence (Q9BTU6 whole entry, looked up): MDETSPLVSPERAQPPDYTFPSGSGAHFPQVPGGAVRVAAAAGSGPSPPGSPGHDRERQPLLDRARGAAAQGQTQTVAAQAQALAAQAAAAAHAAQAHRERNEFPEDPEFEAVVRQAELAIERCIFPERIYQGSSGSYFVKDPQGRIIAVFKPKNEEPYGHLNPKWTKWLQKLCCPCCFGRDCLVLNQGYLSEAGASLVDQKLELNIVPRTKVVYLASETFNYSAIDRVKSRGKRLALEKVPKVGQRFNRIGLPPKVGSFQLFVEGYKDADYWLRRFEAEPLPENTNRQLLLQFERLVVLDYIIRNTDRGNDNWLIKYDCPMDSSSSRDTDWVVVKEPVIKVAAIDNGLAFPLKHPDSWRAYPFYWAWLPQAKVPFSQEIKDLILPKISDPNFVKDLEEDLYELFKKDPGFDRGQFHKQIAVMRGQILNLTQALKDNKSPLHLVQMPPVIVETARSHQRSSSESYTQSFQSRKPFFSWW
T1 sequence (Q9UBF8 whole entry, looked up): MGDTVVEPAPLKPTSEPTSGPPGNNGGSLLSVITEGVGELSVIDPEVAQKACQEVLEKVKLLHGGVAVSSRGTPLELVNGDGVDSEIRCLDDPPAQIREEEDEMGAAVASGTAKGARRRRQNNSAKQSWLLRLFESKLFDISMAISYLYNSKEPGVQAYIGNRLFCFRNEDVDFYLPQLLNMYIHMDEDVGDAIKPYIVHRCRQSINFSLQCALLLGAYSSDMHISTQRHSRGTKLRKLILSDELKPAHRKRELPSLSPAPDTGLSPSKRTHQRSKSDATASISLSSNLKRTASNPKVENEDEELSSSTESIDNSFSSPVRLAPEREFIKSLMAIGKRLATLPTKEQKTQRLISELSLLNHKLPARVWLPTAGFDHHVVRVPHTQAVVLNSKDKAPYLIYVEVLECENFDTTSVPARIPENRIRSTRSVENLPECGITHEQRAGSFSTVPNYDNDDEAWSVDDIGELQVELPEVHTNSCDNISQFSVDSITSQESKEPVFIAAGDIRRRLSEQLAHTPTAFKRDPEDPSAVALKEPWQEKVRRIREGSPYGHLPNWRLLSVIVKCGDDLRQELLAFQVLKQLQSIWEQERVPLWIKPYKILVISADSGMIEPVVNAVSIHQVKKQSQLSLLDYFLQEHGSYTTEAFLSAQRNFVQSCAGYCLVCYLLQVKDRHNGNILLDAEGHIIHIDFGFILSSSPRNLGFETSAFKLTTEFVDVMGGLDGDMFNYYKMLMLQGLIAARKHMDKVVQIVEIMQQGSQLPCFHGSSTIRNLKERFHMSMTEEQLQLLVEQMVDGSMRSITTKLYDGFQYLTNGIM

For `CCCCCCCCCCCCCCCC(=O)OCC(COP(=O)(O)OC1C(O)C(O)C(O)C(O)C1O)OC(=O)CCCCCCCCCCCCCCC` (stereo in doubt; 10c), the Rate of formation in experiment [1] turned out to be 1.01 pmol/min. The same compound showed a Relative rate in experiment [2] of 4.3%.

In experiment [1], `CCCCCCCCCCCCCCCC(=O)OCC(COP(=O)(O)OC1C(O)C(O)C(O)C(O)C1O)OC(=O)CCCCCCCCCCCCCCC` (stereo in doubt; 10d) yielded a Rate of formation of 0.76 pmol/min. For the same compound, the Relative rate in experiment [2] was 3.2%.

In the case of `CCCCCCCCCCCCCCCC(=O)OCC(COP(=O)(O)OC1C(O)C(O)C(O)C(O)C1O)OC(=O)CCCCCCCCCCCCCCC` (stereo in doubt; 10a), the Rate of formation in experiment [1] came out at 24.9 pmol/min. In experiment [2], the Relative rate came out at 106%.

As for `CCCCC/C=C/C/C=C/C/C=C/C/C=C/CCCC(=O)OC(COC(=O)CCCCCCCCCCCCCCCCC)COP(=O)(O)OC1C(O)C(O)C(O)C(O)C1O` (stereo not given), the Rate of formation in experiment [1] is 23.5 pmol/min. This compound yielded a Relative rate in experiment [2] of 100%.

Compound `CCCCCCCCCCCCCCCC(=O)OCC(COP(=O)(O)OC1C(O)C(O)C(O)C(O)C1O)OC(=O)CCCCCCCCCCCCCCC` (stereo in doubt; 10b) returned a Rate of formation in experiment [1] of 23.5 pmol/min. Also, the Relative rate in experiment [2] was 100%.

(Values after ChEMBL document CHEMBL1124820, “Total synthesis of the four stereoisomers of dihexadecanoyl phosphatidylinositol and the substrate stereospecificity of human erythrocyte membrane phosphatidylinositol 4-kinase” (J Med Chem, 1990).)
